What was measured:
[1] = test system: MDA-MB-231; assay: Anti-invasive activity against human MDA-MB-231 cells at 0.1 uM after 24 hrs by Hema staining based microscopic method relative to control; format: functional; conditions: MDA-MB-231, 24 h
In short: (§1)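 Matrigel-coated transwell invasion chambers are hydrated 2 h at 37 °C, with 5% FBS/DMEM above and 10% FBS/DMEM below as chemoattractant. 4 × 10^4 cells go in the upper chamber. Compound or vehicle (0.2% DMSO in PBS) is added to both chambers. After 24 h at 37 °C, 5% CO2, invaded cells are fixed, Hema-stained and counted in five membrane regions. Counts are normalized to solvent control, mean ± SD.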

[2] = molecular target: T1, Sodium channel protein type 5 subunit alpha (Homo sapiens, UniProt Q14524); assay: Inhibition of neonatal Nav1.5 in human MDA-MB-231 cells assessed as reduction in inward sodium peak current by measuring half inactivation potential at 10 uM at -100 mV holding potential after 5 to 10 mins by whole cell patch clamp method (reference value: -66 +/- 2.5 mV); format: cell-based; conditions: mda-mb-231, 10 µM
Target sequence in this assay (Q14524 whole entry): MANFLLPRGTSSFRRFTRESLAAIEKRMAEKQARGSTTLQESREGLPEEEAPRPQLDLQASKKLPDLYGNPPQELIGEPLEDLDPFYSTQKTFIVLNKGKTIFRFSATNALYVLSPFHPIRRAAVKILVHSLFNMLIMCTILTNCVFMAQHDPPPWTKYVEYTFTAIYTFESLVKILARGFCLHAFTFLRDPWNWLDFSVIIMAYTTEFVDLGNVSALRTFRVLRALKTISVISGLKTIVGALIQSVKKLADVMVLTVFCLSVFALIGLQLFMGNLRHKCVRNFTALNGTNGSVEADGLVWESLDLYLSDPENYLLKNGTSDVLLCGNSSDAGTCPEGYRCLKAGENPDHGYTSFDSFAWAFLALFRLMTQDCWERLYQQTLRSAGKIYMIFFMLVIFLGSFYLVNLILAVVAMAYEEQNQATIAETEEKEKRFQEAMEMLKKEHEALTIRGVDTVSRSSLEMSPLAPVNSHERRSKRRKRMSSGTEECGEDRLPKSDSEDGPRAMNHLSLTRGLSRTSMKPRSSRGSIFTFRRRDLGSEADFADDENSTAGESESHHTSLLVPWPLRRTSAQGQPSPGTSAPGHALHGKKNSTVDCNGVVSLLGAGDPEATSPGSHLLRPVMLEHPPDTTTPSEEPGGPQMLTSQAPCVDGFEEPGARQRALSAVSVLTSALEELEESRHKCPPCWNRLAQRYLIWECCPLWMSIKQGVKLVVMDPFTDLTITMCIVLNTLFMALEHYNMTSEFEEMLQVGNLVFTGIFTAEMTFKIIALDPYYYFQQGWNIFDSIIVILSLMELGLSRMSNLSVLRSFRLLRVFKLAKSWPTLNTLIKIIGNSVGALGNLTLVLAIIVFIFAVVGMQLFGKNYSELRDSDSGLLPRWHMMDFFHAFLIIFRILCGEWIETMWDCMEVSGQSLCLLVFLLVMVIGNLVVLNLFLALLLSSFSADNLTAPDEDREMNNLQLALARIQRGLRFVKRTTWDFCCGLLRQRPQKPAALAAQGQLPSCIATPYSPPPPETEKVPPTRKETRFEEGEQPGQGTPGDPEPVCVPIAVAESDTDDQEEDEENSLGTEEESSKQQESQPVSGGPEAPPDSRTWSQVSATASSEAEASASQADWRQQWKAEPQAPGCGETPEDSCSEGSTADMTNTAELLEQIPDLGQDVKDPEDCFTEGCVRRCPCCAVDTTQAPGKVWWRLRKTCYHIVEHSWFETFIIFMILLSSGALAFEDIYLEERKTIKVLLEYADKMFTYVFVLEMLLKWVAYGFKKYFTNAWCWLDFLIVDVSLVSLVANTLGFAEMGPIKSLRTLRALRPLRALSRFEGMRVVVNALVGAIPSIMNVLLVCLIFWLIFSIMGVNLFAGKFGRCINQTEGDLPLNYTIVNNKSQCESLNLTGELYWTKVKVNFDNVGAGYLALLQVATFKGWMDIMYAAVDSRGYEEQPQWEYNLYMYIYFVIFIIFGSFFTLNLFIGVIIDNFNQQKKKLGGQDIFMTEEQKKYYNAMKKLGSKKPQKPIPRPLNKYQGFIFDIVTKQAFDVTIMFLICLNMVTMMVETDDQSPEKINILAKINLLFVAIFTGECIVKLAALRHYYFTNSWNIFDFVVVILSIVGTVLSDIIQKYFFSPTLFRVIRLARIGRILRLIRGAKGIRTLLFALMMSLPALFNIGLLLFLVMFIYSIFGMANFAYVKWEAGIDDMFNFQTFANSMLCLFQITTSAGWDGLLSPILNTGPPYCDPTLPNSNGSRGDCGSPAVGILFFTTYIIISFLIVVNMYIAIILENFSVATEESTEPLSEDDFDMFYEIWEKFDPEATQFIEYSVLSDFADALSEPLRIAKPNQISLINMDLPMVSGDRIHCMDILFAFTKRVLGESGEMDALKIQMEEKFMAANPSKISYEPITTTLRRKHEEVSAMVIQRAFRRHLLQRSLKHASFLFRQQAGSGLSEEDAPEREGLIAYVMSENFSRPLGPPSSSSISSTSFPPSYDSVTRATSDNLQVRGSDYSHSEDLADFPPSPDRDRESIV

[3] = molecular target: T1, Sodium channel protein type 5 subunit alpha; assay: Inhibition of neonatal Nav1.5 in human MDA-MB-231 cells assessed as reduction in inward sodium peak current at 10 uM at -100 mV holding potential after 5 to 10 mins by whole cell patch clamp method relative to control; format: cell-based; conditions: MDA-MB-231, human
In short: (§2)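 Whole-cell voltage clamp is used, with capacitance and series resistance compensated 60% and P/2 leak subtraction. Cells are perifused with PSS (mM: NaCl 140, KCl 4, MgCl2 1, CaCl2 2, NaH2PO4 0.33, glucose 11.1, HEPES 10; pH 7.4), with or without compound (final 0.2% DMSO), for 5–10 min. Peak INa is evoked by 30 ms steps from −100 to −5 mV. Percent block is taken from peak current. The concentration-response over 0.1–100 μM is Hill-fitted.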
Target sequence in this assay (Q14524 whole entry): as above

[4] = molecular target: T1, Sodium channel protein type 5 subunit alpha; assay: Inhibition of neonatal Nav1.5 in human MDA-MB-231 cells assessed as reduction in inward sodium peak current at 100 uM at -100 mV holding potential after 5 to 10 mins by whole cell patch clamp method relative to control; format: cell-based; conditions: MDA-MB-231, human
In short: (§3)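 Whole-cell voltage clamp on MDA-MB-231 cells grown in 5% FBS DMEM, with 60% capacitance and series-resistance compensation and P/2 leak subtraction. Cells were perifused with PSS (mM: NaCl 140, KCl 4, MgCl2 1, CaCl2 2, NaH2PO4 0.33, glucose 11.1, HEPES 10; pH 7.4) with 0.2% DMSO, and compound was applied 5–10 min (final 0.1–100 μM). Peak INa was evoked by 30 ms steps from −100 to −5 mV. Percent block was taken against control, followed by wash-out.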
Target sequence in this assay (Q14524 whole entry): as above

[5] = test system: MDA-MB-231; assay: Anti-invasive activity against human MDA-MB-231 cells at 1 uM after 24 hrs by Hema staining based microscopic method relative to control; format: functional; conditions: MDA-MB-231, 24 h; in short: as §1
[6] = Cytotoxicity against human MDA-MB-231 cells assessed as reduction in cell viability after 24 hrs by MTS assay; format: cell-based
In short: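 Cells are seeded at 10^4/well in 5% FBS/DMEM and grown 24 h at 37 °C, 5% CO2. They are then exposed 24 h to 1, 5, 10 or […] μM compound or vehicle (0.25% DMSO in PBS), with 5 wells per concentration. MTS is added for 30 min and absorbance read at 490 nm. The maximum non-toxic concentration is judged against vehicle, mean of five repeats.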

[7] = molecular target: T1, Sodium channel protein type 5 subunit alpha; assay: Reversible inhibition of neonatal Nav1.5 in human MDA-MB-231 cells assessed as reduction in sodium peak current elecited for membrane depolarization from -100 mV to -5 mV by measuring remaining current amplitude at 0.1 to 100 uM at -100 mV holding potential treated for 5 to 10 mins followed by compound washout by whole cell patch clamp method relative to control
Target sequence in this assay (Q14524 whole entry): as above

[8] = molecular target: T1, Sodium channel protein type 5 subunit alpha; assay: Inhibition of neonatal Nav1.5 in human MDA-MB-231 cells assessed as reduction in inward sodium peak current by measuring half activation potential at 10 uM at -100 mV holding potential after 5 to 10 mins by whole cell patch clamp method (reference value: -30.7 +/- 0.9 mV); format: cell-based; conditions: mda-mb-231, 10 µM
Target sequence in this assay (Q14524 whole entry): as above

[9] = molecular target: T1, Sodium channel protein type 5 subunit alpha; assay: Inhibition of neonatal Nav1.5 in human MDA-MB-231 cells assessed as reduction in inward sodium peak current at 1 uM at -100 mV holding potential after 5 to 10 mins by whole cell patch clamp method relative to control; format: cell-based; conditions: MDA-MB-231, human; in short: as §3
Target sequence in this assay (Q14524 whole entry): as above

[10] = molecular target: T1, Sodium channel protein type 5 subunit alpha; assay: Inhibition of neonatal Nav1.5 in human MDA-MB-231 cells assessed as reduction in inward sodium peak current at -100 mV holding potential after 5 to 10 mins by whole cell patch clamp method; format: cell-based; in short: as §2
Target sequence in this assay (Q14524 whole entry, looked up): as the sequence (Q14524 whole entry) above

[11] = test system: MDA-MB-231; conditions: Homo sapiens, 30 uM
[12] = molecular target: T1, Sodium channel protein type 5 subunit alpha; assay: Inhibition of neonatal Nav1.5 in human MDA-MB-231 cells assessed as reduction in inward sodium peak current by measuring half inactivation potential at 10 uM at -100 mV holding potential after 5 to 10 mins by whole cell patch clamp method (reference value: -71.6 +/- 0.4 mV); format: cell-based; conditions: mda-mb-231, 10 µM
[13] = molecular target: T1, Sodium channel protein type 5 subunit alpha; assay: Inhibition of neonatal Nav1.5 in human MDA-MB-231 cells assessed as reduction in inward sodium peak current by measuring half activation potential at 10 uM at -100 mV holding potential after 5 to 10 mins by whole cell patch clamp method (reference value: -33 +/- 1.2 mV); format: cell-based; conditions: mda-mb-231, 10 µM
[14] = molecular target: T1, Sodium channel protein type 5 subunit alpha; assay: Irreversible inhibition of neonatal Nav1.5 in human MDA-MB-231 cells assessed as reduction in sodium peak current elecited for membrane depolarization from -100 mV to -5 mV at -100 mV holding potential treated for 5 to 10 mins followed by compound washout by whole cell patch clamp method relative to control; format: cell-based; in short: as §3

| Structure (SMILES) | inhibition at 0.1 µM [1] [%] | inhibition at 10 µM [3] [%] | inhibition at 100 µM [4] [%] | inhibition at 1 µM [5] [%] | MNTC at 24 h [6] [µM] | inhibition at 1 µM [9] [%] | IC50 [10] [µM] | other results |
| --- | --- | --- | --- | --- | --- | --- | --- | --- |
| Fc1ccc(CCCCNCCCN2CCCCC2)cc1 | 20 | 60 | > 95 | 28 | > 25 | 25 | 5.9 | V1/2 [2]: -77.5 mV; Activity [7]: 17.4%; V1/2 [8]: -36.8 mV |
| CC(C)(C)CCCCNCCCN1CCCCC1 |  | 30 |  |  | 10 |  |  |  |
| Fc1ccc(C(CCCNCCc2ccccc2)c2ccc(F)cc2)cc1 |  | 30 |  |  | 10 |  |  |  |
| NC1=N[C@H](O)[C@H]2[C@H]3O[C@]4(O)O[C@@H]([C@@H](O)[C@@]2(N1)[C@@H]4O)[C@]3(O)CO [TETRODOTOXIN] |  |  |  |  | 30 |  |  | inhibition [11]: 31.5% |
| Fc1ccc(C(CCCNCCCc2ccccc2)c2ccc(F)cc2)cc1 |  | 30 |  |  | 10 |  |  |  |
| Fc1ccc(C(CCCNCCCN2CCCCC2)c2ccc(F)cc2)cc1 | 20 | 50 | > 95 | 30.3 | 5 | 34.9 | 4.8 | V1/2 [12]: -88.6 mV; V1/2 [13]: -34.9 mV; inhibition (INH) [14]: Dose-dependent effect |

Reference: ChEMBL document CHEMBL4219233, “Discovery and evaluation of nNav1.5 sodium channel blockers with potent cell invasion inhibitory activity in breast cancer cells” (Bioorg Med Chem, 2018)
